Data: paper PMC5003678 (European journal of medicinal chemistry, 2016)

Columns and labels:
[1] = tested on: six cancer cell lines (HL-60, HCT-116, PC3, SF295, MDA-MB-435, OVCAR-8); test: MTT cytotoxicity assay, cancer cell lines overall; format: cell-based, human; conditions: classified by IC50
[2] = tested on: HL-60 (human promyelocytic leukemia cells); conditions: read-out: Cytotoxic activity IC50 (95% CI) HL-60; 72 h exposure; ref [41]; cited from earlier work
[3] = tested on: SF295 (human glioblastoma cells); conditions: read-out: Cytotoxic activity IC50 (95% CI) SF295; 72 h exposure; ref [41]; cited from earlier work
[4] = tested on: A549 cells (human non-small cell lung adenocarcinoma); test: DNA survival assay, NQO1-dependency with or without dicoumarol; format: cell-based; conditions: two hours exposure
PC3 cells = test: Annexin V/PI detection of phosphatidylserine externalization; format: cell-based, human; conditions: 5 μM, 6 h; for phosphatidylserine externalization, pre-treated with NAC: 5 mM NAC pre-exposure (24 h); for phosphatidylserine externalization, co-treated with dicoumarol: dicoumarol 50 μM
Summary of the method: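 PC3 cells were grown in RPMI 1640 with 10% FBS, 2 mM L-glutamine and penicillin/streptomycin at 37 °C and 5% CO2. They were exposed to 5 μM test compound for 6 h, either after a 24 h pre-exposure to 5 mM N-acetylcysteine or with 50 μM dicoumarol co-treatment. Cells were stained with FITC-Annexin V plus PI and read by flow cytometry, with early apoptosis as FITC only and late as FITC+PI. 10,000 events were counted per experiment, debris excluded, n = 3.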

intracellular ROS = test: Generation of intracellular ROS; format: cell-based

SMILES | activity classification against cancer cell lines [1] | NQO1 Specific [4] | phosphatidylserine externalization (PC3 cells) | phosphatidylserine externalization, pre-treated with NAC (PC3 cells) | phosphatidylserine externalization, co-treated with dicoumarol (PC3 cells) | further results
C#Cc1cccc(NC2CC(C)(C)OC3=C2C(=O)c2ccccc2C3=O)c1 (stereo not drawn) [Compound 4, 4-((3-ethynylphenyl)amino)-2,2-dimethyl-3,4-dihydro-2H-benzo[g]chromene-5,10-dione] | non-active | – | – | – | – | –
CC1(C)OC2=C(C(=O)C(=O)c3ccccc32)C(N=[N+]=[N-])[C@@H]1Br (stereo partly drawn) [Compound 9] | – | – | – | – | – | IC50 [2]: 1.43 µM; IC50 [3]: 1.93 µM
CC1(C)OC2=C(C(=O)C(=O)c3ccccc32)C1Nc1cccc(-c2cn(C[Se]c3ccccc3)nn2)c1 (stereo not drawn) [Compound 21, 2,2-dimethyl-3-((3-(1-((phenylselanyl)methyl)-1H-1,2,3-triazol-4-yl)phenyl)amino)-2,3-dihydronaphtho[1,2-b]furan-4,5-dione] | highly active (highly active (IC50 < 2 μM)) | NQO1-dependent | significant increase | not observed | not observed | generation of intracellular ROS, pre-exposed with NAC (intracellular ROS; cultures pre-exposed with NAC): not able to generate ROS; generation of intracellular ROS (intracellular ROS; short exposure (1 h)): led to the generation of intracellular ROS
CC1(C)OC2=C(C(=O)C(=O)c3ccccc32)C1n1cc(C[Se]c2ccccc2)nn1 (stereo not drawn) [Compound 22, 2,2-dimethyl-3-(4-((phenylselanyl)methyl)-1H-1,2,3-triazol-1-yl)-2,3-dihydronaphtho[1,2-b]furan-4,5-dione] | – | NQO1-dependent | significant increase | not observed | not observed | –
O=C1C(=O)c2ccccc2C2=C1CC(Cn1cc(C[Se]c3ccccc3)nn1)O2 (stereo not drawn) [Compound 26, 2-((4-((phenylselanyl)methyl)-1H-1,2,3-triazol-1-yl)methyl)-2,3-dihydronaphtho[1,2-b]furan-4,5-dione] | highly active (highly active (IC50 < 2 μM)) | – | – | – | – | –
